BindingDB's records for doi:10.1021/jm9009229 (University of California, 2010)

Target: Cruzipain (Trypanosoma cruzi, UniProt P25779)
Experiment: Inhibition of Trypanosoma cruzi cruzain preincubated for 5 mins before substrate addition in presence of 0.01% Triton X-100
Summary of the method: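 Cruzain IC50s were measured from dose-response curves with Triton X-100 in the assay buffer at either 0.01% or 0.001%. At 0.001% Triton, some runs included pre-incubation with BSA.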

Sequence of Cruzipain (P25779 whole entry): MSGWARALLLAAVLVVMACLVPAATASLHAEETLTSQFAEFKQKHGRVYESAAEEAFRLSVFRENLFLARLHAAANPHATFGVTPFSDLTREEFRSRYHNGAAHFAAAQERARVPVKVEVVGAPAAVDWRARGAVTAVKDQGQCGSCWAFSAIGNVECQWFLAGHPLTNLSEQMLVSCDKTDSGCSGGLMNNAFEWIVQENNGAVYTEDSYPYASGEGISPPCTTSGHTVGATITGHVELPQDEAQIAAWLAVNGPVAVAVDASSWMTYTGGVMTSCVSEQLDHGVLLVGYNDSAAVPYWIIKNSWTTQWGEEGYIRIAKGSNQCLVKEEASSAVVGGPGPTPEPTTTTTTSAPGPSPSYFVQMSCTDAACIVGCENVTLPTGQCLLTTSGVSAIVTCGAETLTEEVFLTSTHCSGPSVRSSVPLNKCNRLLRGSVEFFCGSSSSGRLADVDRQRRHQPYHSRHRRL

Structure (SMILES)	IC50 [µM]
Cc1cc(NC(=O)c2nnc(-c3ccccc3N)o2)[nH]n1 [5-(2-Amino-phenyl)-[1,3,4]oxadiazole-2-carboxylic acid(5-methyl-2H-pyrazol-3-yl)-amide]	> 100
Nc1ccccc1-c1nnc(C(=O)Nc2ccc3oc4c(c3c2)CCCC4)o1 [5-(2-Amino-phenyl)-[1,3,4]oxadiazole-2-carboxylic acid(6,7,8,9-tetrahydrodibenzofuran-2-yl)-amide]	> 100
Nc1ccccc1-c1nnc(C(=O)Nc2cccc(N3CCCC3)c2)o1 [5-(2-Amino-phenyl)-[1,3,4]oxadiazole-2-carboxylic acid(3-pyrrolidin-1-yl-phenyl)-amide]	> 100

Continued, values first:

IC50 [µM]	Structure (SMILES)
> 100	Cc1ccc(-c2cc(NC(=O)c3nnc(-c4ccccc4N)o3)[nH]n2)cc1 [5-(2-Amino-phenyl)-[1,3,4]oxadiazole-2-carboxylic acid(5-p-tolyl-2H-pyrazol-3-yl)-amide]
> 100	Nc1ccccc1-c1nnc(C(=O)Nc2cc(-c3ccccc3)n[nH]2)o1 [5-(2-Amino-phenyl)-[1,3,4]oxadiazole-2-carboxylic acid(5-phenyl-2H-pyrazol-3-yl)-amide]
> 50	CC(C)(C)c1cc(NC(=O)c2nnc(-c3ccccc3N)o2)[nH]n1 [5-(2-Amino-phenyl)-[1,3,4]oxadiazole-2-carboxylic acid(5-tert-butyl-2H-pyrazol-3-yl)-amide]
> 100	COc1ccc(-c2cc(NC(=O)c3nnc(-c4ccccc4N)o3)[nH]n2)cc1 [5-(2-Amino-phenyl)-[1,3,4]oxadiazole-2-carboxylic acid[5-(4-methoxy-phenyl)-1Hpyrazol-3-yl]-amide]
